{
  "source": "ChEMBL document CHEMBL4350954",
  "about": "“Identification of Thienopyrimidine Scaffold as an Inhibitor of the ABC Transport Protein ABCC1 (MRP1) and Related Transporters Using a Combined Virtual Screening Approach” (J Med Chem, 2019)",
  "key": {"[1]": {"assay": "Growth inhibition of MDCK2 cells co-expressing BCRP (unknown origin) after 72 hrs by MTT assay", "assay_type": "ADME, cell-based, Canis lupus familiaris, MDCK-II", "details": "dog", "in_short": "(§1)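 MTT-based cytotoxicity assay giving GI50 of the compound alone in each listed parental, selected or transfected cell line.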"}, "[2]": {"target": "T1, Multidrug resistance-associated protein 1 (Homo sapiens, UniProt P33527)", "T1 sequence (P33527 whole entry)": "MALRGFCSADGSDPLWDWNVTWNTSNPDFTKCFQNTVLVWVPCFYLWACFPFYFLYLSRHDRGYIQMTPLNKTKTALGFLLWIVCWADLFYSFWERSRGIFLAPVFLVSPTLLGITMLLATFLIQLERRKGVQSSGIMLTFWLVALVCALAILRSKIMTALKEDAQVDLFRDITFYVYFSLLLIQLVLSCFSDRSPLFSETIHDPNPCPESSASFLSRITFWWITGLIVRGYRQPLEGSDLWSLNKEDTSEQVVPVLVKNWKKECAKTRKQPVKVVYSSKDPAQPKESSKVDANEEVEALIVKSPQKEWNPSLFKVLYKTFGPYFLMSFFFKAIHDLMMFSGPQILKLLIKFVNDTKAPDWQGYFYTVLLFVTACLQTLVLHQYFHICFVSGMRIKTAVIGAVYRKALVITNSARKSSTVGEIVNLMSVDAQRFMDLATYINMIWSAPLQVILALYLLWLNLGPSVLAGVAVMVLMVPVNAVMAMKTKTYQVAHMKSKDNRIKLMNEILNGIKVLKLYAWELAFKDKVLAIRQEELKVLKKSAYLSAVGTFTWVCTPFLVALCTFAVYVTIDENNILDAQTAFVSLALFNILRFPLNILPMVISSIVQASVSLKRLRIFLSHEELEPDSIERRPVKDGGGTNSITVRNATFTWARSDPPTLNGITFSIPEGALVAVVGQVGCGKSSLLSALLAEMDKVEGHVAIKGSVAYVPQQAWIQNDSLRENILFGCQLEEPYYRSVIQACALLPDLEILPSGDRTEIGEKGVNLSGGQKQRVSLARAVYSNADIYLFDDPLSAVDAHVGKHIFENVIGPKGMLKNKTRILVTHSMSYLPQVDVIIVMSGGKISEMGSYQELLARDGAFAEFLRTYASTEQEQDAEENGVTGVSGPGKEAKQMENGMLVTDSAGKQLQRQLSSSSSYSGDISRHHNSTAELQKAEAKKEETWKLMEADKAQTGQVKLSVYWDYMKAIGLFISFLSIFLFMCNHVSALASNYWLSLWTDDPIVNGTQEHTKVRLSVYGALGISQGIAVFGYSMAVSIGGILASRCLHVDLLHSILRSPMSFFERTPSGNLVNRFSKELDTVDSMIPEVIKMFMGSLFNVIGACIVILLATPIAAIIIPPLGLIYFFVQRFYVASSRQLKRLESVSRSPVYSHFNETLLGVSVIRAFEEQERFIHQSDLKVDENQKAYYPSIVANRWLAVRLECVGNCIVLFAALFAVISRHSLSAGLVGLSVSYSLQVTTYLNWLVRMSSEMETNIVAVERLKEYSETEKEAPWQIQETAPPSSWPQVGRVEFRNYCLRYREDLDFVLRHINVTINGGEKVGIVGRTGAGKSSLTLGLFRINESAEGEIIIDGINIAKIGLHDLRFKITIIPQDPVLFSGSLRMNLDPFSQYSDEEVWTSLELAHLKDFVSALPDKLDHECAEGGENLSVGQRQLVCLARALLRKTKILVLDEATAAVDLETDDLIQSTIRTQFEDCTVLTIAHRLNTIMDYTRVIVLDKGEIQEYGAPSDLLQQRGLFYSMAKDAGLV", "assay": "(§2) Reversal of ABCC1 (unknown origin)-mediated multidrug resistance in MDCK2 cells co-expressing MRP1 (unknown origin) assessed as resistance factor by measuring [GI50(resistant cell line without or with compound)/ GI50(sensitive cell line)] at 5 uM incubated for 72 hrs by MTT assay (reference value: 7)", "assay_type": "cell-based"}, "[3]": {"target": "T2, Broad substrate specificity ATP-binding cassette transporter ABCG2 (Homo sapiens, UniProt Q9UNQ0)", "T2 sequence (Q9UNQ0 whole entry)": "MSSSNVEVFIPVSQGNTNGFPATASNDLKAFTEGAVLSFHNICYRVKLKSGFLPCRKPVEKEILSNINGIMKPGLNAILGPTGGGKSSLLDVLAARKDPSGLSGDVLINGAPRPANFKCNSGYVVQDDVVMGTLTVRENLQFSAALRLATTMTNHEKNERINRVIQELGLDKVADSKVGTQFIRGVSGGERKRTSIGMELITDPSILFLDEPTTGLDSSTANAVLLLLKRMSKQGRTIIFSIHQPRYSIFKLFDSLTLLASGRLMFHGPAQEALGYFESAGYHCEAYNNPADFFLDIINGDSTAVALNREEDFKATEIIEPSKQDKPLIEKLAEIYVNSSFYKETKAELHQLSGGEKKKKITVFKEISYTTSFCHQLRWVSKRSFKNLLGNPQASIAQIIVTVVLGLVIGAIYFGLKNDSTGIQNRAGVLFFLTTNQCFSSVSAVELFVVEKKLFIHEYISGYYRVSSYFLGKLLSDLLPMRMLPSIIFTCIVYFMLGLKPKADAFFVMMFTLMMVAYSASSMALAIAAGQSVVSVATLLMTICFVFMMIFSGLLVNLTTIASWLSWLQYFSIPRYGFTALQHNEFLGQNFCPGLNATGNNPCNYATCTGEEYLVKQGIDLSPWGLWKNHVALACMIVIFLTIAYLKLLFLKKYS", "assay": "as §2, with “ABCG2” for “ABCC1”, “BCRP” for “MRP1”, “27)” for “7)”", "assay_type": "cell-based"}, "[4]": {"assay": "Growth inhibition of human MCF7 cells incubated for 72 hrs by MTT assay", "assay_type": "cell-based", "in_short": "as §1"}, "[5]": {"target": "T1, Multidrug resistance-associated protein 1", "assay": "Inhibition of ABCC1 in human H69AR cells preincubated for 30 mins followed by calcein-AM addition measured at 60 secs time interval by fluorescence assay", "assay_type": "cell-based", "in_short": "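Calcein AM accumulation assay in H69AR small-cell lung cancer cells, which express only ABCC1. Inhibited efflux lets calcein AM build up intracellularly, where esterases cleave it to fluorescent calcein. The screen used 10 µM, scaled to a standard ABCC1 inhibitor at 10 µM as 100%. Hits reaching ≥20% inhibition (+SEM) went on to IC50 curves, constrained to that 100% maximum. Values are means of ≥3 independent experiments in duplicate ± SEM.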"}, "[6]": {"assay": "Growth inhibition of MDCK2 cells incubated for 72 hrs by MTT assay", "assay_type": "cell-based, Canis lupus familiaris, MDCK-II", "details": "dog", "in_short": "as §1"}, "[7]": {"target": "T2, Broad substrate specificity ATP-binding cassette transporter ABCG2", "assay": "Reversal of ABCG2-mediated multidrug resistance in human MCF-7/MX cells assessed as resistance factor by measuring [GI50(resistant cell line without or with compound)/ GI50(sensitive cell line)] incubated for 72 hrs by MTT assay (reference value: 789)"}, "[8]": {"target": "ATP-dependent translocase ABCB1 (Homo sapiens, UniProt P08183)", "sequence (P08183 whole entry)": "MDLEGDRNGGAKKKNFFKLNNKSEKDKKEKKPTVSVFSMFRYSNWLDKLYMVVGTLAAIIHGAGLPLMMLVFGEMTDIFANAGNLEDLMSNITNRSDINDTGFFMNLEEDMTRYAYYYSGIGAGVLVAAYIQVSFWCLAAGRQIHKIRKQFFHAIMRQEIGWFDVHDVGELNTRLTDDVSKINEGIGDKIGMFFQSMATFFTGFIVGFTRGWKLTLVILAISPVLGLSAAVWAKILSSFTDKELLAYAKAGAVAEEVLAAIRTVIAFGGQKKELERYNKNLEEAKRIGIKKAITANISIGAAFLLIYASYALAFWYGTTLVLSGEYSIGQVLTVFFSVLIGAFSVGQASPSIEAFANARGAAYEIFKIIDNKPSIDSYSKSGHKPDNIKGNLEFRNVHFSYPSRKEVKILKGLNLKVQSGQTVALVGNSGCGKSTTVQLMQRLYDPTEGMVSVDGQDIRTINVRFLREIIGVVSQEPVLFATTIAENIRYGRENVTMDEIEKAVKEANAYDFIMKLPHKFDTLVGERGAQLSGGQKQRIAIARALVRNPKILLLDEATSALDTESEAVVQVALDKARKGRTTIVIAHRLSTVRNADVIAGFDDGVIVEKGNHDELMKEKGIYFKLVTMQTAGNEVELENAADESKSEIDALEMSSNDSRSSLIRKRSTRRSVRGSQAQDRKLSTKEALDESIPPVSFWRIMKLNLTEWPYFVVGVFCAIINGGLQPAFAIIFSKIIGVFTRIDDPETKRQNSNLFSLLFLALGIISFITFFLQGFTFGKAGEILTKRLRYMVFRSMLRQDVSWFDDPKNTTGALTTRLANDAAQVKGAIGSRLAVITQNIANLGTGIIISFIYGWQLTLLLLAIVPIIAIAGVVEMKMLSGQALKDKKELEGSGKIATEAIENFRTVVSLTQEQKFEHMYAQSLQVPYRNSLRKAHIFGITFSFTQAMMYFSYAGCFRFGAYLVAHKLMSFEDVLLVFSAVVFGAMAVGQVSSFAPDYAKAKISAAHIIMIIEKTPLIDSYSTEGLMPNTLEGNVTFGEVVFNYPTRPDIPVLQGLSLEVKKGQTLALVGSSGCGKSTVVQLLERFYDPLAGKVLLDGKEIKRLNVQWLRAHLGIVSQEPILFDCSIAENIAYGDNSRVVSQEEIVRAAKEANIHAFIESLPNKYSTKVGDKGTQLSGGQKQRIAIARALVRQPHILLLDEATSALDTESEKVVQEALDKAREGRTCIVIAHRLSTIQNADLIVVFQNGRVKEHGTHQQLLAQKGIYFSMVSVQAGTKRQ", "assay": "as §2, with “of ABCB1” for “of ABCC1”, “co-expressing MDR1” for “co-expressing MRP1”, “at 1” for “at 5”, “value: 17)” for “value: 7)”", "assay_type": "cell-based", "in_short": "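MDR reversal assay with daunorubicin at 10 nM–10 µM, alone or with test compound at 0.5, 1, 5 or 10 µM. Resistant cells were ABCB1-overexpressing A2780/ADR or MDCK II MDR1, with sensitive A2780 or MDCK II cells as comparators. Resistance factor = resistant GI50 / sensitive GI50. EC50 was derived from resistance factors versus modulator concentration. Values are from ≥3 experiments in duplicate ± SEM.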"}, "[9]": {"assay": "Growth inhibition of human A2780/ADR cells incubated for 72 hrs by MTT assay", "assay_type": "cell-based", "in_short": "as §1"}},
  "data": [
    {"smiles": "CC1CCc2c(sc3nc(-c4cccnc4)nc(N4CCN(C(C(N)=O)c5ccccc5)CC4)c23)C1", "note": "(centres undefined)", "values": [
      {"measurement": "GI50 at 72 h", "setting": "[1]", "value": 16.4, "unit": "µM"},
      {"measurement": "RatioGI50", "setting": "[2]", "value": 2.2},
      {"measurement": "RatioGI50", "setting": "[3]", "value": 4.5},
      {"measurement": "GI50 at 72 h", "setting": "[4]", "value": 57.8, "unit": "µM"},
      {"measurement": "IC50", "setting": "[5]", "value": 5.04, "unit": "µM"},
      {"measurement": "GI50 at 72 h", "setting": "[6]", "value": 27, "unit": "µM"},
      {"measurement": "RatioGI50", "setting": "[7]", "value": 53},
      {"measurement": "RatioGI50", "setting": "[8]", "value": 4.3},
      {"measurement": "GI50 at 72 h", "setting": "[9]", "value": 25.8, "unit": "µM"}
    ]}
  ]
}
